ChEMBL document CHEMBL2074359, “Structural requirements for determining the substrate affinity of peptide transporters PEPT1 and PEPT2” (Pflugers Arch, 2000)
Peptide text beside a SMILES is read from it.

Columns and labels:
[1] = biological target: T1, Solute carrier family 15 member 2 (Rattus norvegicus, UniProt Q63424); assay: TP_TRANSPORTER: inhibition of Gly-Sar uptake in PEPT2-expressing LLC-PK1 cells; format: functional, cell-based
T1 sequence (Q63424 whole entry): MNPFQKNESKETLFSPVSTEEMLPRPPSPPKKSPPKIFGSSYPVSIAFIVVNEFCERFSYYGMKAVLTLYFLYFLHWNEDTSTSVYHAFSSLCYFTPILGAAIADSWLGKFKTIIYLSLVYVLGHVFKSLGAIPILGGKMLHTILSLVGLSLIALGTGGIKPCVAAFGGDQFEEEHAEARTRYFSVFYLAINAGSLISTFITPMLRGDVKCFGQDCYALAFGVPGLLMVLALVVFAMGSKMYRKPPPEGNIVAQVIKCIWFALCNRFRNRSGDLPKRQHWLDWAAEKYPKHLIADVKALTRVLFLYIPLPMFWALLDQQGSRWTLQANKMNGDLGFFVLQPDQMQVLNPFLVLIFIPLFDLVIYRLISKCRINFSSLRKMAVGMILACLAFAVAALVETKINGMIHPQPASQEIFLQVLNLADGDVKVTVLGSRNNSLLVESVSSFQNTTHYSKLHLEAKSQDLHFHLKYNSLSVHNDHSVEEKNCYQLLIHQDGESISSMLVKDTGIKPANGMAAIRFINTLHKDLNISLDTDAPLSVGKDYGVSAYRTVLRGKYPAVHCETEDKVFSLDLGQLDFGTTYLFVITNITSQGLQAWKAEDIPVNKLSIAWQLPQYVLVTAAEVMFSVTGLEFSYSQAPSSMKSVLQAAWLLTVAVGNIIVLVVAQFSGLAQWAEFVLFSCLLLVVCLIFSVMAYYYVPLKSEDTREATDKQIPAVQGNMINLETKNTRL
Procedure, shortened: (§1)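 LLC-PK1 cells stably carrying rat PEPT2 cDNA, grown 6 days in DMEM with 10% FBS. Monolayers were incubated 15 min at 37°C with [14C]glycylsarcosine (20 µM, pH 6.0) alone or with inhibitor, mostly 1–10000 µM. Uptake was normalized to Bradford protein, with control as 100%. IC50 came from nonlinear regression and Ki from Cheng–Prusoff. Two monolayers per concentration, four for control.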

[2] = biological target: T2, Solute carrier family 15 member 1 (Rattus norvegicus, UniProt P51574); assay: TP_TRANSPORTER: inhibition of Gly-Sar uptake in PEPT1-expressing LLC-PK1 cells; format: functional, cell-based
T2 sequence (P51574 whole entry): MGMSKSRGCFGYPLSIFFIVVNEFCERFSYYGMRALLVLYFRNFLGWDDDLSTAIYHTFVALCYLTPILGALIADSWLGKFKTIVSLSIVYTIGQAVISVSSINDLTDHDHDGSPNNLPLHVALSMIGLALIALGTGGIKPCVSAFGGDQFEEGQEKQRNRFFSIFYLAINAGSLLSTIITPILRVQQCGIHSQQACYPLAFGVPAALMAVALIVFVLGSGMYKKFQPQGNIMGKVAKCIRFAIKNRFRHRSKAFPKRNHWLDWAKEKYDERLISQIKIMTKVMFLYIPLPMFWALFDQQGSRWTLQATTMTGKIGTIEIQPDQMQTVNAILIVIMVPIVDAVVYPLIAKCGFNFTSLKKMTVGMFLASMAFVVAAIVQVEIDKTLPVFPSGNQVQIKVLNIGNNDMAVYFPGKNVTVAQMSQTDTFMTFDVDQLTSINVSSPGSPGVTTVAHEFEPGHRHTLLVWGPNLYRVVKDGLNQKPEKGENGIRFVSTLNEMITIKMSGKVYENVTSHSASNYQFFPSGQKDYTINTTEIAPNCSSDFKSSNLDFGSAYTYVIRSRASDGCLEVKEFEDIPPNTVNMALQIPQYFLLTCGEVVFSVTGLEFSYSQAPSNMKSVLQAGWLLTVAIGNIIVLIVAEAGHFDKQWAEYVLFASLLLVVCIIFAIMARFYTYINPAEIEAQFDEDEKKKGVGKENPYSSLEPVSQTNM
Procedure, shortened: as §1, with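 “PEPT1” for “PEPT2”, “10–20000” for “1–10000”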

Structure (SMILES) | Ki [1] [µM] | Ki [2] [µM]
NCCCC[C@H](NC(=O)[C@@H](N)CCCCN)C(=O)O | 96 | 8000
C[C@H](N)C(=O)Nc1ccc([N+](=O)[O-])cc1 | 29 | 61
N[C@@H](CC(=O)O)C(=O)N[C@@H](CC(=O)O)C(=O)O (H-Asp-Asp-OH) | 150 | 990
NCC(=O)NCC(=O)N[C@@H](Cc1ccccc1)C(=O)O (H-Gly-Gly-Phe-OH) | 29 | 610
CC(C)C[C@H](NC(=O)CN)C(=O)N[C@@H](Cc1ccc(O)cc1)C(=O)O (H-Gly-Leu-Tyr-OH) | 8 | 190
NCC(=O)N[C@@H](Cc1c[nH]c2ccccc12)C(=O)O (H-Gly-Trp-OH) | 7 | 1400
NCC(=O)N[C@@H](Cc1ccc(O)cc1)C(=O)O (H-Gly-Tyr-OH) | 14 | 210
CSCC[C@H](N)C(=O)N[C@@H](C)C(=O)O (H-Met-Ala-OH) | 17 | 150
N[C@@H](Cc1ccccc1)C(=O)NCC(=O)O (H-Phe-Gly-OH) | 7 | 220
O=C(O)CNC(=O)[C@@H]1CCCN1 (H-Pro-Gly-OH) | 2000 | 13000
CSCC[C@H](NC=O)C(=O)N[C@@H](C)C(=O)O (HELM PEPTIDE1{[O=C[*:2]].M.A}$$$$V2.0) | 10000 | 24000
CC(C)C[C@H](NC(=O)[C@@H](O)[C@H](N)Cc1ccccc1)C(=O)O [UBENIMEX] | 18 | 1500

Further lines, results first:

Ki [1] [µM] | Ki [2] [µM] | Structure (SMILES)
7900 | 4400 | NCCCCCCCC(=O)O
28000 | > 50000 | N[C@@H](CC(=O)NCC(=O)O)C(=O)O
2200 | 13000 | CNCC(=O)NCC(=O)O
6 | 110 | CC(C)C[C@H](NC(=O)CN)C(=O)O
46 | 830 | N[C@@H](CC(=O)O)C(=O)NCC(=O)O (H-Asp-Gly-OH)
22 | 270 | NCC(=O)N[C@@H](CC(N)=O)C(=O)O (H-Gly-Asn-OH)
60 | 300 | NCC(=O)N[C@@H](CC(=O)O)C(=O)O (H-Gly-Asp-OH)
42 | 860 | NCC(=O)NCC(=O)O (H-Gly-Gly-OH)
39 | 1400 | NCC(=O)N[C@@H](Cc1c[nH]cn1)C(=O)O (H-Gly-His-OH)
210 | 2200 | NCCCC[C@H](NC(=O)CN)C(=O)O (H-Gly-Lys-OH)
8 | 170 | NCC(=O)N[C@@H](Cc1ccccc1)C(=O)O (H-Gly-Phe-OH)
21 | 910 | NCCCC[C@H](N)C(=O)NCC(=O)O (H-Lys-Gly-OH)
230 | 2200 | NCC(=O)CCC(=O)O [AMINOLEVULINIC ACID]
66 | 8000 | NCCC(=O)N[C@@H](Cc1cnc[nH]1)C(=O)O [CARNOSINE]
160 | 1300 | NCC(=O)NCC(=O)NCC(=O)O [GLYCYLGLYCYLGLYCINE]
